Experiment [1] concerns the target 3',5'-cyclic-AMP phosphodiesterase 4B (Homo sapiens, UniProt Q07343, S133D). Description: Inhibition of human PDE4B1 S133D mutant by coupled enzyme based fluorescence analysis. Put shortly:
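Mutationally activated dimeric enzymes: PDE4D7-S129D (PDE4D*) and PDE4B1-S133D (PDE4B*). A real-time coupled enzyme assay measured inhibition instead of a fluorescein-labeled cAMP substrate, because the label prevents UCR2 closure. PDE4B* was used to assess subtype selectivity. The method otherwise followed earlier work.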

A further experiment is filed under the species Homo sapiens. Briefly: Selectivity index, ratio of IC50 for human PDE4B1 S133D mutant to IC50 for human PDE4D7 S129D mutant.
Experiment [2] is described as follows: Inhibition of human PDE4D7 S129D mutant by coupled enzyme based fluorescence analysis.

Molecules are shown by their SMILES.

Data on 4 molecules can be found in ChEMBL document CHEMBL5316305, “An Empirical Quantitative Structure-Activity Relationship Equation Assists the Discovery of High-Affinity Phosphodiesterase 4D Inhibitors as Leads to PET Radioligands” (J Med Chem, 2023).

One may read the IC50 as the midpoint of a concentration-inhibition curve. A lower IC50 goes with higher potency.

Chain of 3',5'-cyclic-AMP phosphodiesterase 4B (Q07343 whole entry S133D): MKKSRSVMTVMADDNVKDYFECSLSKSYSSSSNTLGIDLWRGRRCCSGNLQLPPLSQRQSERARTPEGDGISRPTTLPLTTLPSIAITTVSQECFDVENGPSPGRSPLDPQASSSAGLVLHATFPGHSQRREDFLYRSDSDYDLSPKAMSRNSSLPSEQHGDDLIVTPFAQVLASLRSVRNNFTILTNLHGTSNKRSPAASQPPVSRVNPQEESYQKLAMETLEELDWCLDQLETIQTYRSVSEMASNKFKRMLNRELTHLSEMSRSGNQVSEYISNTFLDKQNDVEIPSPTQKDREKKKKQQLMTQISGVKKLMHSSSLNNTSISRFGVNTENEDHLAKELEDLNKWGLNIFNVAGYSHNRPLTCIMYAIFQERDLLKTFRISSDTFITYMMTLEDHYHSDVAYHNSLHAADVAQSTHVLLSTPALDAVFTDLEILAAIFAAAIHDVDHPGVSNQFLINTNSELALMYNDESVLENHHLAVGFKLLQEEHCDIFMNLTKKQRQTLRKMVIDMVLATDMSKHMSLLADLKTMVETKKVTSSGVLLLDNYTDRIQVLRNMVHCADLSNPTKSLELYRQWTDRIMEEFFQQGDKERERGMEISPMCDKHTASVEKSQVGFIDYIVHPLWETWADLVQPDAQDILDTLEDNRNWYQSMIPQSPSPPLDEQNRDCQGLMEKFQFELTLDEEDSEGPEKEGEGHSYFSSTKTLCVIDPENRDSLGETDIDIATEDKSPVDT

With `COc1ccc(Cc2cn[nH]c2)nc1-c1cccc([N+](=O)[O-])c1`, in experiment [1], the IC50 came to 0.28 µM.
On to `COc1ccc(Cc2ccncc2)nc1-c1cccc(Cl)c1`, for which it took 0.72 µM to reach half-maximal inhibition in experiment [1] (IC50).
Still for that read-out and setting: with `COc1ccc(Cc2ccncc2)nc1-c1cccc([N+](=O)[O-])c1` the figure was 1.12 µM.
Consider `COc1ccc(Cc2cnn(C)c2)nc1-c1cccc(Cl)c1`, for which the results for the IC50 in experiment [1] and in experiment [2] were 0.858 µM and 0.0005 µM, respectively. Moreover, in the experiment listed under Homo sapiens, the Ratio IC50 came to 1670.
